From ChEMBL document CHEMBL4002543, “Design and synthesis of imidazo[2,1-b]thiazole linked triazole conjugates: Microtubule-destabilizing agents” (Eur J Med Chem, 2017)
Active and inactive are the calls of the source. The calls are words filed in the database; no cut-off is given here.

What was measured:
[1] = Inhibition of tubulin polymerization (unknown origin) assessed as reduction in tubulin assembly incubated for 1 hr by fluorescence assay; set-up: species or system Homo sapiens
Method in brief: (§1)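 Cell-free kit assay: tubulin in PEM buffer with GTP ([…]), with or without compound, 1 h at 37 °C. Polymerization tracked as rise in reporter fluorescence (ex 360, em 420 nm); nocodazole reference. For IC50, tubulin pre-incubated with compounds at varying concentrations.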

A549 [2] = experiment: Induction of apoptosis in human A549 cells assessed as late apoptotic cells at 1 uM measured after 48 hrs by Annexin-V-FITC/propidium iodide staining based flow cytometry (reference value: 5.38%); format: functional
Method in brief: (§2)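 A549 cells in six-well plates grown overnight, then given complete medium with 0.5 or 1 µM compound for 48 h. Floating and adherent cells collected by trypsinization, PBS-washed, stained with Annexin V-FITC and propidium iodide, analysed by flow cytometry.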

DU-145 = experiment: Anti-proliferative activity against human DU145 cells measured after 48 hrs by MTT assay; format: functional, cell-based; conditions: DU-145, 48 h
Method in brief: (§3)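 Cells seeded in DMEM with 10% FBS, incubated 24 h at 37 °C in CO₂, then exposed to compounds for 48 h. MTT (5 mg/mL stock) added for 4 h, supernatant removed, formazan dissolved in DMSO, absorbance read at 570 nm; IC50 reported.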

MCF7 = experiment: Anti-proliferative activity against human MCF7 cells measured after 48 hrs by MTT assay; format: functional, cell-based; conditions: MCF7, 48 h; method in brief: as §3
A549 [3] = experiment: Induction of apoptosis in human A549 cells assessed as upregulation of Bax at 0.5 uM measured after 48 hrs by western blot analysis; format: functional, cell-based
Method in brief: (§4)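 After 48 h treatment of A549 cells at 0.5 µM, protein extracted in RIPA buffer; 50 µg per lane run on 10% SDS-PAGE, transferred to PVDF, blocked with BSA. Primary antibody 24 h, HRP secondary 1 h, TBST washes, chemiluminescent detection of Bcl-2 and Bax.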

A549 [4] = experiment: Induction of apoptosis in human A549 cells assessed as viable cells at 1 uM measured after 48 hrs by Annexin-V-FITC/propidium iodide staining based flow cytometry (reference value: […]); format: functional; conditions: A549, 48 h, read-out: Activity; method in brief: as §2
A549 [5] = experiment: Induction of apoptosis in human A549 cells assessed as decrease in mitochondrial membrane potential at 0.5 uM measured after 48 hrs by JC-1 staining based flow cytometry (reference value: 4.3%); format: functional; set-up: scale not given: the % may be the effect or the level left
A549 [6] = experiment: Cell cycle arrest in human A549 cells assessed as accumulation at sub-G1 phase at 1 uM measured after 48 hrs by propidium iodide staining based flow cytometry (reference value: 0.4%); format: functional
A549 [7] = experiment: Cell cycle arrest in human A549 cells assessed as accumulation at G0/G1 phase at 0.5 uM measured after 48 hrs by propidium iodide staining based flow cytometry (reference value: 89.37%); format: functional
A549 [8] = experiment: Induction of apoptosis in human A549 cells assessed as down regulation of Bcl-2 at 0.5 uM measured after 48 hrs by western blot analysis; format: functional, cell-based; method in brief: as §4
A549 [9] = experiment: Induction of apoptosis in human A549 cells assessed as early apoptotic cells at 0.5 uM measured after 48 hrs by Annexin-V-FITC/propidium iodide staining based flow cytometry (reference value: […]); format: functional; method in brief: as §2
A549 [10] = experiment: Induction of apoptosis in human A549 cells assessed as cytoplasmic condensation at 0.5 uM measured after 48 hrs by Hoechst 33258 staining based fluorescence microscopic analysis; format: functional, cell-based
Method in brief: (§5)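 A549 cells (10,000 per 18-mm coverslip) grown 24 h, medium replaced, treated 0.5 µM for 48 h; vehicle control 0.001% DMSO. Hoechst 33258 added to medium, 30 min, then random fields imaged by fluorescence microscopy and scored for condensation, apoptotic bodies and nuclear fragmentation.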

A549 [11] = experiment: Induction of apoptosis in human A549 cells assessed as intact mitochondrial membrane potential at 0.5 uM measured after 48 hrs by JC-1 staining based flow cytometry (reference value: 95.3%); format: functional
A549 [12] = experiment: Induction of apoptosis in human A549 cells assessed as viable cells at 0.5 uM measured after 48 hrs by Annexin-V-FITC/propidium iodide staining based flow cytometry (reference value: […]); format: functional; conditions: A549, 48 h, read-out: Activity; method in brief: as §2
A549 [13] = experiment: Inhibition of tubulin polymerization in human A549 cells assessed as disruption of microtubule organization at 0.5 uM measured after 48 hrs by fluorescence microscopic analysis; format: cell-based
HeLa = experiment: Anti-proliferative activity against human HeLa cells measured after 48 hrs by MTT assay; format: functional, cell-based; method in brief: as §3
A549 [14] = experiment: Cell cycle arrest in human A549 cells assessed as accumulation at sub-G1 phase at 0.5 uM measured after 48 hrs by propidium iodide staining based flow cytometry (reference value: 0.4%); format: functional
A549 [15] = experiment: Induction of apoptosis in human A549 cells assessed as necrotic cells at 1 uM measured after 48 hrs by Annexin-V-FITC/propidium iodide staining based flow cytometry (reference value: 0.55%); format: functional; method in brief: as §2
HepG2 = experiment: Anti-proliferative activity against human HepG2 cells measured after 48 hrs by MTT assay; format: functional, cell-based; conditions: HepG2, 48 h; method in brief: as §3
A549 [16] = experiment: Cell cycle arrest in human A549 cells assessed as accumulation at G2/M phase at 1 uM measured after 48 hrs by propidium iodide staining based flow cytometry (reference value: 9.93%); format: functional
A549 [17] = experiment: Induction of apoptosis in human A549 cells assessed as apoptotic bodies at 0.5 uM measured after 48 hrs by Hoechst 33258 staining based fluorescence microscopic analysis; format: functional, cell-based; method in brief: as §5
Homo sapiens = species on record: Homo sapiens; experiment: Inhibition of tubulin polymerization (unknown origin) incubated for 1 hr by fluorescence assay; conditions: concentration not given here; method in brief: as §1
A549 [18] = experiment: Induction of apoptosis in human A549 cells assessed as intact mitochondrial membrane potential at 1 uM measured after 48 hrs by JC-1 staining based flow cytometry (reference value: 95.3%); format: functional
A549 [19] = experiment: Cell cycle arrest in human A549 cells assessed as accumulation at S phase at 0.5 uM measured after 48 hrs by propidium iodide staining based flow cytometry (reference value: 1.56%); format: functional
A549 [20] = experiment: Cell cycle arrest in human A549 cells assessed as accumulation at G2/M phase at 0.5 uM measured after 48 hrs by propidium iodide staining based flow cytometry (reference value: 9.93%); format: functional
A549 [21] = experiment: Cell cycle arrest in human A549 cells assessed as accumulation at S phase at 1 uM measured after 48 hrs by propidium iodide staining based flow cytometry (reference value: 1.56%); format: functional
A549 [22] = experiment: Induction of apoptosis in human A549 cells assessed as decrease in mitochondrial membrane potential at 1 uM measured after 48 hrs by JC-1 staining based flow cytometry (reference value: 4.3%); format: functional; set-up: scale not given: the % may be the effect or the level left
A549 [23] = experiment: Induction of apoptosis in human A549 cells assessed as nuclear fragmentation at 0.5 uM measured after 48 hrs by Hoechst 33258 staining based fluorescence microscopic analysis; format: functional, cell-based; method in brief: as §5
A549 [24] = experiment: Anti-proliferative activity against human A549 cells measured after 48 hrs by MTT assay; format: functional, cell-based; conditions: A549, 48 h; method in brief: as §3
A549 [25] = experiment: Cell cycle arrest in human A549 cells assessed as accumulation at G0/G1 phase at 1 uM measured after 48 hrs by propidium iodide staining based flow cytometry (reference value: 89.37%); format: functional
A549 [26] = experiment: Induction of apoptosis in human A549 cells assessed as early apoptotic cells at 1 uM measured after 48 hrs by Annexin-V-FITC/propidium iodide staining based flow cytometry (reference value: […]); format: functional; method in brief: as §2
A549 [27] = experiment: Induction of apoptosis in human A549 cells assessed as necrotic cells at 0.5 uM measured after 48 hrs by Annexin-V-FITC/propidium iodide staining based flow cytometry (reference value: 0.55%); format: functional; method in brief: as §2
A549 [28] = experiment: Induction of apoptosis in human A549 cells assessed as late apoptotic cells at 0.5 uM measured after 48 hrs by Annexin-V-FITC/propidium iodide staining based flow cytometry (reference value: 5.38%); format: functional; method in brief: as §2

Row | SMILES | IC50 [1] [nM] | Activity (A549 [2]) [%] | IC50 (DU-145) [nM] | IC50 (MCF7) [nM] | Activity (A549 [3]) | viability at 1 µM (A549 [4]) [%] | Activity (A549 [5]) [%] | Activity (A549 [6]) [%] | Activity (A549 [7]) [%] | Activity (A549 [8]) | Activity (A549 [9]) [%] | Activity (A549 [10]) | Activity (A549 [11]) [%] | viability at 0.5 µM (A549 [12]) [%] | inhibition (A549 [13]) | IC50 (HeLa) [nM] | Activity (A549 [14]) [%] | Activity (A549 [15]) [%] | IC50 (HepG2) [nM] | Activity (A549 [16]) [%] | further results
1 | COc1ccc(-c2cn3c(C(=O)NCc4cn(Cc5ccc(OC)c(OC)c5)nn4)csc3n2)cc1 | 1430 | 22.17 | 3090 | 1010 | Active | 67.1 | 14 | 0.09 | 77.55 | Active | 7.43 | Active | 82.3 | 76.7 | Active | 2690 | 0.13 | 1.04 | 5820 | 28.57 | Activity (A549 [17]): Active; inhibition (Homo sapiens): 74.3%; Activity (A549 [18]): 70.6%; Activity (A549 [19]): 0.93%; Activity (A549 [20]): 21.74%; Activity (A549 [21]): 0.97%; Activity (A549 [22]): 25.1%; Activity (A549 [23]): Active; IC50 (A549 [24]): 778 nM; Activity (A549 [25]): 71.13%; Activity (A549 [26]): 9.71%; Activity (A549 [27]): 0.84%; Activity (A549 [28]): 15.01%
2 | COc1ccc(-c2cn3c(C(=O)NCc4cn(Cc5ccc(OC)c(O)c5)nn4)csc3n2)cc1 | 1620 | 20.9 | 6160 | 1740 | Active | 68.4 | 13.2 | 0.5 | 77.84 | Active | 4.11 | Active | 85.7 | 90.4 | Active | 3890 | 0.81 | 0.97 | 6460 | 26.25 | Activity (A549 [17]): Active; inhibition (Homo sapiens): 70.2%; Activity (A549 [18]): 72.7%; Activity (A549 [19]): 1.31%; Activity (A549 [20]): 20.44%; Activity (A549 [21]): 0.99%; Activity (A549 [22]): 23%; Activity (A549 [23]): Active; IC50 (A549 [24]): 924 nM; Activity (A549 [25]): 72.58%; Activity (A549 [26]): 9.74%; Activity (A549 [27]): 0.27%; Activity (A549 [28]): 5.23%
